Tests used:
A549 [1] = test: Cytotoxicity against human A549 cells assessed as growth inhibition after 72 hrs by MTT based WST-8 assay; assay type: functional, cell-based; details: A549, 72 h
Method in brief: (§1)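 Cells in RPMI1640 with 10% FBS were seeded at 5.0×10^3 cells/well and left to adhere for 4 h at 37 °C, 5% CO2. Compound was then added for 72 h. Medium was removed and WST-8 reagent (stock: 5 mM WST-8, 0.2 mM 1-methoxyphenazinium salt, 150 mM NaCl) was added for 1.5 h at 37 °C. A450 was read with 650 nm correction. IC50 was taken from concentration–response curves as % of vehicle-control absorbance.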

MDA-MB-231 [2] = test: Cytotoxicity against human MDA-MB-231 cells assessed as growth inhibition at 10 uM after 72 hrs by MTT based WST-8 assay; assay type: functional; details: MDA-MB-231, 72 h, read-out: GI
Method in brief: (§2)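 Single-concentration screen at 10 μM. Cells in RPMI1640 with 10% FBS were seeded at 5.0×10^3 cells/well, adhered for 4 h, then exposed for 72 h at 37 °C, 5% CO2. Medium was removed and WST-8 reagent added for 1.5 h. Absorbance was read at 450 nm with 650 nm correction and growth was expressed as percentage of vehicle-control absorbance.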

MDA-MB-231 [3] = test: Cytotoxicity against human MDA-MB-231 cells assessed as growth inhibition after 72 hrs by MTT based WST-8 assay; assay type: functional, cell-based; details: MDA-MB-231, 72 h; method in brief: as §1
A549 [4] = test: Cytotoxicity against human A549 cells assessed as growth inhibition at 10 uM after 72 hrs by MTT based WST-8 assay; assay type: functional; details: A549, 72 h, read-out: GI; method in brief: as §2

Compound	IC50 (A549 [1]) [µM]	inhibition of growth at 10 µM (MDA-MB-231 [2]) [%]	IC50 (MDA-MB-231 [3]) [µM]	inhibition of growth at 10 µM (A549 [4]) [%]
O=C(Nc1ccc(Oc2ccc(-c3nccs3)cc2)cc1)Nc1cc(C(F)(F)F)ccc1Cl	7.04	60.4	8.9	75.5
O=C(Nc1ccc(Oc2ccc(-c3nccs3)cc2)cc1)Nc1ccc(Cl)c(C(F)(F)F)c1	3.81	69.6	6.06	77.6
O=C(Nc1ccc(Oc2ccc(-c3nccs3)cc2)cc1)Nc1ccc(Cl)c([N+](=O)[O-])c1	3.89	72.8	6.87	77.1
COC(=O)c1sccc1NC(=O)Nc1ccc(Oc2ccc(-c3nccs3)cc2)cc1	–	11	–	6.78
O=C(Nc1ccc(Cl)cc1)Nc1ccc(Oc2ccc(-c3ncc[nH]3)cc2)cc1	–	47.6	–	8.86
O=C(Nc1ccc(Oc2ccc(-c3ncc[nH]3)cc2)cc1)Nc1cc(Br)cc(C(F)(F)F)c1	–	-13.6	–	44.1
O=C(Nc1ccc(Oc2ccc(-c3ncc[nH]3)cc2)cc1)Nc1ccc(F)c(Cl)c1	–	4.2	–	14.6
COC(=O)c1sccc1NC(=O)Nc1ccc(Oc2ccc(-c3ncc[nH]3)cc2)cc1	–	-1.46	–	2.34
O=C(Nc1ccc(Oc2ccc(-c3ncc[nH]3)cc2)cc1)Nc1ccc(F)c(C(F)(F)F)c1	10.5	26.6	–	63.3
Cc1ccc(NC(=O)Nc2ccc(Oc3ccc(-c4ncc[nH]4)cc3)cc2)cc1	–	49.3	–	24.6
O=C(Nc1ccccc1)Nc1ccc(Oc2ccc(-c3ncc[nH]3)cc2)cc1	–	11.4	–	7.09
O=C(Nc1ccc(Oc2ccc(-c3nccs3)cc2)cc1)Nc1cccc(C(F)(F)F)c1	5.56	64.1	9.55	71.5
O=C(Nc1ccc(Cl)cc1)Nc1ccc(Oc2ccc(-c3nccs3)cc2)cc1	–	32.5	–	17.7
Cc1ccc(NC(=O)Nc2ccc(Oc3ccc(-c4nccs4)cc3)cc2)cc1	–	22.8	–	15.6
O=C(Nc1ccc(Oc2ccc(-c3ncc[nH]3)cc2)cc1)Nc1ccc(Cl)c(C(F)(F)F)c1	7.09	38.1	–	67.9
O=C(Nc1ccc(Oc2ccc(-c3ncc[nH]3)cc2)cc1)Nc1cc(C(F)(F)F)ccc1Cl	–	32.3	–	22.3
O=C(Nc1ccc(Oc2ccc(-c3ncc[nH]3)cc2)cc1)Nc1ccc(Cl)c([N+](=O)[O-])c1	–	3.36	–	12.4
O=C(Nc1ccc(Oc2ccc(-c3nccs3)cc2)cc1)Nc1ccc(F)c(C(F)(F)F)c1	4.98	71.8	8.66	76.4
O=C(Nc1ccc(Oc2ccc(-c3nccs3)cc2)cc1)Nc1cc(Br)cc(C(F)(F)F)c1	2.71	72.8	4.19	81.7
O=C(Nc1ccc(Oc2ccc(-c3nccs3)cc2)cc1)Nc1ccc(F)c(Cl)c1	–	43.9	–	37.3
O=C(Nc1ccc(Oc2ccc(-c3ncc[nH]3)cc2)cc1)Nc1cccc(C(F)(F)F)c1	–	28.1	–	30
CNC(=O)c1cc(Oc2ccc(NC(=O)Nc3ccc(Cl)c(C(F)(F)F)c3)cc2)ccn1 [SORAFENIB]	5.21	79.6	7.62	81.2

Reference: ChEMBL document CHEMBL1165866, “Design, synthesis, and in vitro antitumor evaluation of novel diaryl ureas derivatives” (Eur J Med Chem, 2010)
